Laboratory results: ChEMBL document CHEMBL4513216, “Probing the Open Global Health Chemical Diversity Library for Multistage-Active Starting Points for Next-Generation Antimalarials” (ACS Infect Dis, 2020)

Assay: Toxicity liver stage against HepG2, at 10uM
Format: cell-based
Parameters: test concentration 10 uM, cell line HepG2-A16-CD81EGFP
Details: human, HepG2-A16-CD81EGFP cells; read-out: INHIBITION
Summary of the method: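 Uninfected HepG2-A16-CD81EGFP cells, 3 × 10^3 per well, 1536-well, plated on prespotted compound at 10 μM final, parasite-free screening media added to match infected plates; puromycin 10 μM positive, DMSO 0.5% negative; run in parallel with 48 h PbLuc assay at 37 °C, 5% CO2; viability by CellTiter-Glo luminescence, normalized to controls.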

CCc1c(C)nc(SCc2ccccn2)[nH]c1=O
cytotoxicity at 10 µM: 9.56%

COc1ccc(CN2CCCC2c2cccc(F)c2)c(OC)c1OC (configuration not stated)
cytotoxicity at 10 µM: 3.48%

COc1ccc(Cl)cc1NCc1nc2[nH]c(C)c(C)c(=O)n2n1
cytotoxicity at 10 µM: 0.308%

Cc1nc2oc(C(=O)N3CCCC3)c(N)c2c2c1CCCC2
cytotoxicity at 10 µM: -6.95%

Cc1cc(CNC(=O)COc2ccccc2F)c(C)o1
cytotoxicity at 10 µM: -2.33%

Cn1nc(CNC(=O)c2cccc(C(F)(F)F)c2)c2c1CCOC2
cytotoxicity at 10 µM: 4.07%

CN1C(=O)CCC12CCN(Cc1ccco1)CC2
cytotoxicity at 10 µM: 1.61%

CC1CC2(CCN(C(=O)c3csnn3)CC2)c2ccccc21 (configuration not stated)
cytotoxicity at 10 µM: -137%

c1ccc(NC[C@@H]2CCC[C@@H]3CN(Cc4csnn4)C[C@@H]32)nc1
cytotoxicity at 10 µM: -114%

O=C(C1CC=CC1)N1CCc2ncnc(-c3ccncc3)c2CC1
cytotoxicity at 10 µM: 2.31%

COCC(C)NC(=O)c1cn(C(C)(C)C)c2ncccc12 (configuration not stated)
cytotoxicity at 10 µM: 2.69%

COCCO[C@@H]1C[C@H]2CN(C(=O)c3cnccn3)CCN2C1
cytotoxicity at 10 µM: -8.58%

CC(=O)Nc1ncc(S(=O)(=O)Nc2ccccc2F)s1
cytotoxicity at 10 µM: 14.4%

CN(C)CCCNC(=O)c1nnsc1-c1ccccc1
cytotoxicity at 10 µM: 5.75%

CCn1cc(NC(=O)C(C)n2ncc(Cl)c2C)c(C(=O)NC)n1 (configuration not stated)
cytotoxicity at 10 µM: 9.51%

CCc1nnc(SCc2nonc2C)n1C1CC1
cytotoxicity at 10 µM: 0.649%

O=C1CC(c2ccc(F)cc2)c2snc(C(=O)O)c2N1 (configuration not stated)
cytotoxicity at 10 µM: 0.833%

COc1ccc(C2=NOC(C#N)C2)cc1 (configuration not stated)
cytotoxicity at 10 µM: -11.2%

CC(C)C(=O)N1CCCC(Cc2cccnc2)C1 (configuration not stated)
cytotoxicity at 10 µM: -1.55%

O[C@@H]1C[C@H]2CN(CC3CCCCC3)[C@H](Cc3ccccc3)CN2C1
cytotoxicity at 10 µM: 0.13%

Cc1ocnc1C(=O)N(C)[C@@H]1CC[C@@H](Oc2ccccc2)[C@@H]1O
cytotoxicity at 10 µM: -0.658%

Cc1nn(C)cc1S(=O)(=O)N[C@@H]1CC[C@@H](n2ccnc2C)[C@@H]1O
cytotoxicity at 10 µM: -3.43%

CO[C@H]1CN(C(=O)c2cn3cc(C)ccc3n2)CC[C@@]12CCCO2
cytotoxicity at 10 µM: 3.6%

OCCc1cc(C2CCCN2c2ncccn2)n[nH]1 (configuration not stated)
cytotoxicity at 10 µM: 5.56%

Cc1cccc(-c2nccnc2C2CCCN(C)C2)c1 (configuration not stated)
cytotoxicity at 10 µM: 0.83%

NC(=O)CN1CCCC(Cc2ccc(N3CCOCC3)nn2)C1 (configuration not stated)
cytotoxicity at 10 µM: 8.21%

CCCn1cc(CN2CCCC2c2cccc(-n3ccnc3)n2)cn1 (configuration not stated)
cytotoxicity at 10 µM: -19.6%

Cc1noc(C)c1-c1cncc(C2CCCN2Cc2nccs2)n1 (configuration not stated)
cytotoxicity at 10 µM: -14.2%

Cc1cc(N(C)C)nc(C2(C)CCCN2C(=O)c2ccccc2)n1 (configuration not stated)
cytotoxicity at 10 µM: -27.4%

CN(C)Cc1ccnc(C2CCCN2Cc2cccc(F)c2F)n1 (configuration not stated)
cytotoxicity at 10 µM: 2.22%

Cc1cc2cc(C(=O)N3C[C@H](O)[C@]4(CCCO4)C3)ccc2o1
cytotoxicity at 10 µM: -10.9%

c1cnc(N2CCCC(c3cncc(-n4ccnc4)n3)C2)nc1 (configuration not stated)
cytotoxicity at 10 µM: -11.8%

c1cnc(N2CCC(c3n[nH]c4ncccc34)C2)nc1 (configuration not stated)
cytotoxicity at 10 µM: -4.47%

CC1(C(=O)NCc2cccc(C(F)(F)F)c2)CCOCC1
cytotoxicity at 10 µM: 7.63%

Cc1ccc(-n2nc3n(c2=O)CCN(C(=O)c2ccc(Cl)cc2)C3)cc1
cytotoxicity at 10 µM: 6.78%

Cc1ccc(CNC(=O)CN(CCC(N)=O)c2ccc(F)cc2)cc1
cytotoxicity at 10 µM: -2.62%

Cc1cc(NC(=O)NCCC(=O)N2CCCc3ccccc32)no1
cytotoxicity at 10 µM: -5.96%

COc1ccc(CNC(=O)C(NC(=O)Cc2ccccc2)C(C)C)cn1 (configuration not stated)
cytotoxicity at 10 µM: -0.943%

NC(=O)COc1ccc(C2NC(=O)CN2Cc2ccc(Br)cc2)cc1 (configuration not stated)
cytotoxicity at 10 µM: -7.38%

CCc1ccc(CNC(=O)CCNc2ncccn2)s1
cytotoxicity at 10 µM: 3.73%

CN(C)C1Cc2ccccc2N(S(=O)(=O)c2ccc(C#N)cc2)C1 (configuration not stated)
cytotoxicity at 10 µM: 2.91%

CC1CN(c2ncnc3cccc(F)c23)CCO1 (configuration not stated)
cytotoxicity at 10 µM: 16.1%

CS(=O)(=O)NC1CCCN(Cc2ccc(OCc3ccccn3)cc2)C1 (configuration not stated)
cytotoxicity at 10 µM: 1.8%

CS(=O)(=O)NC1CCCN(Cc2ccccn2)C1 (configuration not stated)
cytotoxicity at 10 µM: 4.74%

COC(=O)CCNC(=O)c1cc(Br)c2c(c1)OCCO2
cytotoxicity at 10 µM: 11%

CCN(CC1CCCO1)C(=O)CSCC(=O)Nc1ccc(C)cc1 (configuration not stated)
cytotoxicity at 10 µM: -1.69%

Cc1cc2n(n1)CC(CNC1CCN(Cc3ccncc3)CC1)CN2 (configuration not stated)
cytotoxicity at 10 µM: 1.78%

Cn1cc(-c2nc(CN3CCn4c(nnc4C4CC4)C3)cs2)cn1
cytotoxicity at 10 µM: -1.07%

COCCOc1ccc(NC(=O)N2CCOC(C(N)=O)C2)cc1F (configuration not stated)
cytotoxicity at 10 µM: -140%

Cc1ccc(C(=O)NC2CCOc3ccccc32)cc1S(C)(=O)=O (configuration not stated)
cytotoxicity at 10 µM: -3.83%

COc1nc(C)ccc1CNC(=O)NC(C)(C)c1ncc(C)s1
cytotoxicity at 10 µM: 14.7%

CC(C)Cn1cc(NC(=O)NCC2CCN(c3ccccc3)C2)cn1 (configuration not stated)
cytotoxicity at 10 µM: 2.53%

Cn1nc2c(cc1=O)CN(Cc1ccc(-n3cccn3)cc1)CC2
cytotoxicity at 10 µM: -141%

CCN(Cc1cccc(NC(=O)COCCOC)c1)C(C)=O
cytotoxicity at 10 µM: -136%

COc1ccccc1N1CCC(CNC(=O)N(C)Cc2ccco2)C1 (configuration not stated)
cytotoxicity at 10 µM: -146%

CCCc1nnnn1Cc1cn2c(C)cccc2n1
cytotoxicity at 10 µM: -8.51%

N#Cc1ccc(N2CCN(c3cnccn3)CC2)cc1C(F)(F)F
cytotoxicity at 10 µM: 38.6%

Cn1cc(S(=O)(=O)NCCc2nnc3ccccn23)cn1
cytotoxicity at 10 µM: 8.43%

CN(Cc1cc(Cl)ccc1Cl)Cc1ncnn1C
cytotoxicity at 10 µM: -0.943%

COc1cccc(CNCc2cccnc2-n2cccn2)c1OC
cytotoxicity at 10 µM: 2.86%

COc1cccc(NC(=O)NC2(c3noc(CN(C)C)n3)CCCC2)c1
cytotoxicity at 10 µM: 2.6%

Cc1cc(NC(=O)N(C)C2CCCN(c3ccccc3)C2=O)n(C)n1 (configuration not stated)
cytotoxicity at 10 µM: 5.42%

Cc1cccc(CCC(=O)Nc2cccnc2N2CCC(O)CC2)c1
cytotoxicity at 10 µM: -2.25%

CSc1ccc(OCCN2CCNC(=O)C2C)cc1 (configuration not stated)
cytotoxicity at 10 µM: 8.57%

CC(Nc1ccc(CN2CCCC2=O)cc1)C(=O)N(C)CCC#N (configuration not stated)
cytotoxicity at 10 µM: 13.7%

Cc1ccc(NCc2ccco2)cc1N1CCOC1=O
cytotoxicity at 10 µM: -10.6%

CNC(=O)NCC(CO)Cc1ccccc1OC(F)(F)F (configuration not stated)
cytotoxicity at 10 µM: 5.97%

CS(=O)(=O)NCc1nnc2n1CCN(Cc1ccc(F)cc1)C2
cytotoxicity at 10 µM: -72.7%

O=C(c1ccc(-c2nc[nH]n2)cc1)N1CC[C@H](CO)[C@@H](O)C1
cytotoxicity at 10 µM: 0.466%

O=C(CCc1cn[nH]c1)N1C[C@@H](CN2CCOCC2)C[C@H](CO)C1
cytotoxicity at 10 µM: 3.13%

COCCN(CC1CC1)c1nc(CCN)nc2ccccc12
cytotoxicity at 10 µM: 9.22%

CN(CCc1ccccn1)C(=O)CCC1CCCN(c2ncccn2)C1 (configuration not stated)
cytotoxicity at 10 µM: 1.64%

Cc1ccsc1[C@@H]1CCN(C(=O)c2ccc(-c3cc[nH]n3)cc2)C[C@H]1O
cytotoxicity at 10 µM: 4.28%

CN(CCN1CCCCCC1)C(=O)c1cc(CN2CCCC(O)C2)on1 (configuration not stated)
cytotoxicity at 10 µM: -0.641%

CCCN(Cc1nccn1C)C(=O)C(CC)Nc1cccc(OC)c1 (configuration not stated)
cytotoxicity at 10 µM: 0.417%

Cc1nc(N(C)CCCc2nccn2C)c2c(C)nn(C)c2n1
cytotoxicity at 10 µM: 5.84%

CCCn1cnnc1CN(C)C(=O)CCC(=O)Nc1cc(C)ccc1F
cytotoxicity at 10 µM: 16.1%

Cc1cc2cccc(NC(=O)N3CCC(N4CCSCC4)CC3)c2o1
cytotoxicity at 10 µM: -3.25%

COCCCN1C(=O)CC[C@H]2CN(Cc3ccc4occc4c3)CC[C@H]21
cytotoxicity at 10 µM: 8.98%

O=C(N[C@H]1CN(C2CCOCC2)C[C@@H]1C1CC1)c1ccon1
cytotoxicity at 10 µM: 5.21%

COc1ccc(F)cc1CN1CCC(O)(CN2CCCCC2)C1 (configuration not stated)
cytotoxicity at 10 µM: -12%

Cc1cccnc1CC(C)N(C)C(=O)c1cccs1 (configuration not stated)
cytotoxicity at 10 µM: -1.02%

Cc1cccc(C)c1NC(=O)c1cccc(N(C)S(C)(=O)=O)c1C
cytotoxicity at 10 µM: 3.03%

CCCc1cc(=O)[nH]c(-c2ccccc2CN(C)CCn2cccn2)n1
cytotoxicity at 10 µM: -1.41%

O=C(CCn1cncn1)N1CC[C@@H](c2ccc3ccccc3c2)[C@H](O)C1
cytotoxicity at 10 µM: -5.16%

COc1cccc(N2CCN(C(=O)CCO)CC2=O)c1
cytotoxicity at 10 µM: 3.75%

Cc1nc(C)n(C2CCCN(C(=O)c3ccc(O)nc3)C2)n1 (configuration not stated)
cytotoxicity at 10 µM: -1.95%

CCn1ccnc1CN1CCCN(C(=O)c2ccsc2)CC1
cytotoxicity at 10 µM: -6.63%

Cc1cc(C)n(CC2CN(Cc3cc(C)on3)CCO2)n1 (configuration not stated)
cytotoxicity at 10 µM: -9.71%

COC(=O)c1cccn1C1CCN(C(=O)c2cc(C)ccc2O)CC1
cytotoxicity at 10 µM: -3.22%

CN(CC(=O)N1CCC(C(O)c2ccccc2)CC1)c1cnccn1 (configuration not stated)
cytotoxicity at 10 µM: -2.9%

CC(O)CN1CCN(C(=O)c2ccc(Br)o2)CC1 (configuration not stated)
cytotoxicity at 10 µM: -8.6%

CCCc1noc(CN2CCCC2c2ccsc2)n1 (configuration not stated)
cytotoxicity at 10 µM: -18.8%

COc1c(C2CCCN2C(=O)Cc2c(C)noc2C)c(C)nn1C (configuration not stated)
cytotoxicity at 10 µM: -12.9%

Fc1cccc(-c2nc(CN3CCn4c(nnc4C4CC4)C3)co2)c1
cytotoxicity at 10 µM: 4.4%

Cc1ccc(NC2CCN(C(=O)c3cccc4ncccc34)CC2)nn1
cytotoxicity at 10 µM: 7.51%

O=C(Cc1ccc(-n2cccn2)cc1)N1CCN2CCCCC2C1 (configuration not stated)
cytotoxicity at 10 µM: 4.31%

CCc1noc(C(C)N2CCNCC2)n1 (configuration not stated)
cytotoxicity at 10 µM: -3.46%

CC(NC(=O)c1cc(Br)c2c(c1)OCCO2)C(N)=O (configuration not stated)
cytotoxicity at 10 µM: -1.06%

COc1c(C2CCCN2C(=O)c2cncnc2C)c(C)nn1C (configuration not stated)
cytotoxicity at 10 µM: -6.19%

Cc1cnn(C2CCCN(C(=O)CCCOc3cccc(F)c3)C2)c1 (configuration not stated)
cytotoxicity at 10 µM: 6.71%

CC(OCC(F)(F)F)C(=O)Nc1ccc(-n2cncn2)nc1 (configuration not stated)
cytotoxicity at 10 µM: 3.44%

CN(C)S(=O)(=O)c1ccc(-c2nc(C#N)c(NC(C)(C)C)o2)o1
cytotoxicity at 10 µM: -12.3%

c1cc2nccc(CC3CCCN(C4CCOCC4)CC3)c2cn1 (configuration not stated)
cytotoxicity at 10 µM: -8.24%

O=C1CC2(CNCCN(C(=O)Nc3ccccc3)C2)CN1 (configuration not stated)
cytotoxicity at 10 µM: 2.23%

CC(=O)N1CCN(Cc2ccsc2)CC2(CC(=O)N(C)C2)C1 (configuration not stated)
cytotoxicity at 10 µM: -1.27%

Cc1ncsc1CN1C[C@@H](OCc2ccncc2)[C@H]2OCCC[C@H]21
cytotoxicity at 10 µM: -148%

CN(C)[C@@H]1CCN(C(=O)Cc2ccc(F)cc2)[C@H]1Cc1ccncc1
cytotoxicity at 10 µM: -84.7%

c1cc(CNCc2ccc(Cn3cncn3)cc2)c2c(c1)OCCO2
cytotoxicity at 10 µM: 0.585%

O=C(C1CCCC1)N1C[C@@H]2CCN(c3cnccn3)C[C@@H]2C1
cytotoxicity at 10 µM: 3.44%

Cc1nc(CN2CCc3ncnc(C4CC4)c3CC2)cs1
cytotoxicity at 10 µM: -81.9%

COCCN1C(=O)[C@@H]2CC[C@H]1CN(Cc1nnc(C3CC3)o1)C2
cytotoxicity at 10 µM: 11.6%
